Calls of active or inactive are those of the source. The rule behind the calls is not given here.
How the values were obtained:
[1] = system: HSC-3; assay: Selectivity index, ratio of CC50 for human normal cells to CC50 for human HSC3 cells; type: functional
[2] = system: HSC-4; assay: Selectivity index, ratio of CC50 for human normal cells to CC50 for human HSC4 cells; type: functional
[3] = system: HSC-2; assay: Cytotoxicity against human HSC2 cells after 48 hrs; type: functional; settings: HSC-2, 48 h
Method in brief: (§1)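 Human HSC-2, HSC-3, HSC-4 squamous carcinoma and HL-60 promyelocytic leukaemia cells incubated with compound for 48 h. CC50, the concentration killing 50% of cells, read from a dose–response curve.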

[4] = system: HSC-4; assay: Ratio of melphalan CC50 to compound CC50 for human HSC4 cells; type: functional
[5] = Cytotoxicity against human HGF cells after 48 hrs; type: cell-based
Method in brief: (§2)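 Cells were exposed to a dose range for 48 h, following a literature method. CC50 was read from the dose–response curve.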

[6] = system: RPMI-8226; assay: Cytotoxicity against human RPMI8226 cells; type: functional, cell-based
Method in brief: (§3)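 Human colon cancer and leukaemia line panel. Compounds tested from 10^-4 to 10^-8 M, and IC50 values determined.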

[7] = system: HL-60(TB); assay: Cytotoxicity against human HL-60(TB) cells; type: functional, cell-based; method in brief: as §3
[8] = system: COLO 205; assay: Cytotoxicity against human COLO205 cells; type: functional, cell-based; method in brief: as §3
[9] = system: HSC-3; assay: Cytotoxicity against human HSC3 cells after 48 hrs; type: functional; settings: HSC-3, 48 h; method in brief: as §1
[10] = system: MOLT-4; assay: Growth inhibition of human Molt4/C8 cells; type: functional, cell-based
[11] = target: T1, ATP-dependent translocase ABCB1 (Homo sapiens, UniProt P08183); assay: Inhibition of human MDR1-mediated multidrug resistant in mouse L5178Y cells at 4 uM treated 10 mins before rhodamine 123 challenge measured after 20 mins relative to control; type: cell-based
Method in brief: (§4)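 Compounds in DMSO were added at room temperature to mdr1-transfected and parental L5178Y cells. After 10 min, rhodamine 123 was added, followed by 20 min at 37 °C. Cellular rhodamine fluorescence was measured and expressed as fluorescence activity ratio (FAR); FAR >1 indicates MDR reversal.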

[12] = system: KM12; assay: Cytotoxicity against human KM12 cells; type: functional, cell-based; method in brief: as §3
[13] = system: CCRF-CEM; assay: Growth inhibition of human CEM cells; type: functional, cell-based
[14] = system: HSC-2; assay: Selectivity index, ratio of CC50 for human normal cells to CC50 for human HSC2 cells; type: functional
[15] = system: SW-620; assay: Cytotoxicity against human SW620 cells; type: functional, cell-based; method in brief: as §3
[16] = system: HSC-2; assay: Ratio of melphalan CC50 to compound CC50 for human HSC2 cells; type: functional
[17] = system: HCC 2998; assay: Cytotoxicity against human HCC2998 cells; type: functional, cell-based; method in brief: as §3
[18] = target: T1, ATP-dependent translocase ABCB1; assay: Inhibition of human MDR1-mediated multidrug resistant in mouse L5178Y cells at 40 uM treated 10 mins before rhodamine 123 challenge measured after 20 mins relative to control; type: cell-based; method in brief: as §4
[19] = system: HCT-116; assay: Cytotoxicity against human HCT116 cells; type: functional, cell-based; method in brief: as §3
[20] = system: HSC-4; assay: Cytotoxicity against human HSC4 cells after 48 hrs; type: functional; settings: HSC-4, 48 h; method in brief: as §1
[21] = system: L1210; assay: Growth inhibition of mouse L1210 cells; type: functional, cell-based
[22] = system: HL-60; assay: Cytotoxicity against human HL60 cells after 48 hrs; type: functional; settings: HL-60, 48 h; method in brief: as §1
[23] = system: K562; assay: Cytotoxicity against human K562 cells; type: functional, cell-based; method in brief: as §3
[24] = system: HL-60; assay: Selectivity index, ratio of CC50 for human normal cells to CC50 for human HL60 cells; type: functional
[25] = system: HSC-3; assay: Ratio of melphalan CC50 to compound CC50 for human HSC3 cells; type: functional
[26] = system: HT-29; assay: Cytotoxicity against human HT-29 cells; type: functional, cell-based; method in brief: as §3
[27] = system: HCT-15; assay: Cytotoxicity against human HCT15 cells; type: functional, cell-based; method in brief: as §3
[28] = Cytotoxicity against human HPLF cells after 48 hrs; type: cell-based; method in brief: as §2
[29] = system: HCT-116; assay: Cell cycle arrest in human HCT116 cells assessed as accumulation at S phase at 1 uM after 48 hrs using propidium iodide staining by flow cytometry (reference value: 3.19%); type: functional
[30] = system: HL-60; assay: Induction of apoptosis in human HL60 cells assessed as formation of internucleosomal DNA fragmentation at up to 0.8 uM after 24 hrs; type: functional, cell-based
[31] = system: HL-60; assay: Induction of apoptosis in human HL60 cells assessed as increase of caspase-3 activation using DEVD-pnitroanilide as substrate after 6 hrs; type: functional, cell-based
Method in brief: (§5)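 HSC-2 and HL-60 cells were exposed for up to 6 h and then lysed. Lysates were mixed with DEVD-p-nitroanilide and incubated at 37 °C for 2 h. Released p-nitroanilide was read at 405 nm.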

[32] = system: HCT-116; assay: Cell cycle arrest in human HCT116 cells assessed as accumulation at G2/M phase at 1 uM after 48 hrs using propidium iodide staining by flow cytometry (reference value: 4.75%); type: functional
[33] = system: HSC-2; assay: Induction of apoptosis in human HSC2 cells assessed as formation of internucleosomal DNA fragmentation at up to 0.8 uM after 24 hrs; type: functional, cell-based
[34] = system: HCT-116; assay: Cell cycle arrest in human HCT116 cells assessed as accumulation at G0/G1 phase at 1 uM after 48 hrs using propidium iodide staining by flow cytometry (reference value: 92.07%); type: functional
[35] = system: HSC-2; assay: Induction of apoptosis in human HSC2 cells assessed as formation of internucleosomal DNA fragmentation at up to 0.8 uM after 6 hrs; type: functional, cell-based
[36] = system: HSC-2; assay: Induction of apoptosis in human HSC2 cells assessed as increase of caspase-3 activation using DEVD-pnitroanilide as substrate after 6 hrs; type: functional, cell-based; method in brief: as §5
[37] = system: HL-60; assay: Induction of apoptosis in human HL60 cells assessed as formation of internucleosomal DNA fragmentation at up to 0.8 uM after 6 hrs; type: functional, cell-based
[38] = system: HL-60; assay: Induction of apoptosis in human HL60 cells assessed as increase of PARP1 cleavage at 0.2 uM after 6 hrs by Western blot analysis; type: functional, cell-based
Method in brief: (§6)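 HSC-2 cells were treated at 0.4 µM and HL-60 cells at 0.2 µM. Cells were washed in ice-cold PBS and lysed in HEPES pH 7.4/Triton X-100 buffer with phosphatase and protease inhibitors. Lysates were run on 8% SDS-PAGE and transferred to PVDF. Blots were blocked in 5% milk and probed with anti-cleaved PARP1 and anti-β-actin, then HRP-conjugated secondary antibodies.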

[39] = system: HSC-2; assay: Induction of apoptosis in human HSC2 cells assessed as increase of PARP1 cleavage at 0.4 uM after 12 hrs by Western blot analysis; type: functional, cell-based; method in brief: as §6
[40] = system: HCT-116; assay: Cell cycle arrest in human HCT116 cells assessed as accumulation at G2/M phase at 16 uM after 48 hrs using propidium iodide staining by flow cytometry (reference value: 4.75%); type: functional
[41] = system: HCT-116; assay: Cell cycle arrest in human HCT116 cells assessed as accumulation at G0/G1 phase at 16 uM after 48 hrs using propidium iodide staining by flow cytometry (reference value: 92.07%); type: functional
[42] = system: HCT-116; assay: Cell cycle arrest in human HCT116 cells assessed as accumulation at S phase at 16 uM after 48 hrs using propidium iodide staining by flow cytometry (reference value: 3.19%); type: functional

T1 sequence (P08183 whole entry): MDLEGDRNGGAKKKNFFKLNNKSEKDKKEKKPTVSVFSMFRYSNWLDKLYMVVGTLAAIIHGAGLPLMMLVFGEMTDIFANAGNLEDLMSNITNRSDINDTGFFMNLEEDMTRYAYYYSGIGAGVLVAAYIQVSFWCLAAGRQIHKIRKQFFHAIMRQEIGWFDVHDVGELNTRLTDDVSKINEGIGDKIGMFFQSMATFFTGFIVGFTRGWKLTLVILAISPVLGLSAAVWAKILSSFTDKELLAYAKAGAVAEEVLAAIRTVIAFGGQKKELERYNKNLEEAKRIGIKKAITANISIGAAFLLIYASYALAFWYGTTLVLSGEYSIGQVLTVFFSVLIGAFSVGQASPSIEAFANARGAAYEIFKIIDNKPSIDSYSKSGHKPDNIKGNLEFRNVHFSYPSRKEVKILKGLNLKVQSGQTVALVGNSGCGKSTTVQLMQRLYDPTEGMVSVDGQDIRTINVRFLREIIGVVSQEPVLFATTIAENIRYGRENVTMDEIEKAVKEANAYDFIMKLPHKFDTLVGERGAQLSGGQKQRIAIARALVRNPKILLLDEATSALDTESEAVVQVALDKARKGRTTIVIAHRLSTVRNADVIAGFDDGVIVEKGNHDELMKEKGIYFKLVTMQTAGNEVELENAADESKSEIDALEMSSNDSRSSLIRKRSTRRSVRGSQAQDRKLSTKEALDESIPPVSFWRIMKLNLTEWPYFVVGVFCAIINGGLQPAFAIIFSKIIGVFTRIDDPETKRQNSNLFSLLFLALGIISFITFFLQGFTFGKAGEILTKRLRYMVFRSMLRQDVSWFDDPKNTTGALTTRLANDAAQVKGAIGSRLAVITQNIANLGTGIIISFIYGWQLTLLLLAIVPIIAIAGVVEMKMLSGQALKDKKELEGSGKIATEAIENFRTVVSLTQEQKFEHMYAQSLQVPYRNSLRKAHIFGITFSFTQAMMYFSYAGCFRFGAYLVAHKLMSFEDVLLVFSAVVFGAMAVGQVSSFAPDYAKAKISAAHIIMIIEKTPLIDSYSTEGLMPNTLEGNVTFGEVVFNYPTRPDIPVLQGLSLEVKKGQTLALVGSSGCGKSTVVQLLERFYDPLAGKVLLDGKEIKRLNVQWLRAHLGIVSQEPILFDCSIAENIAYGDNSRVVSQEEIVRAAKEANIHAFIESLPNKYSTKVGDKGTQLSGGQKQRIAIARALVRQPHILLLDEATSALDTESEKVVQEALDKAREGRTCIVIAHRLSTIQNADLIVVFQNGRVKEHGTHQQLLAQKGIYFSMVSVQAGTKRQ

Compound: O=C1/C(=C/c2ccccc2)CN(C(=O)c2ccccc2C(=O)N2C/C(=C\c3ccccc3)C(=O)/C(=C/c3ccccc3)C2)C/C1=C\c1ccccc1
- Ratio [1]: 64.7
- Ratio [2]: 60
- CC50 [3]: 26 nM
- Ratio [4]: 390
- CC50 at 48 h [5]: 5700 nM
- IC50 [6]: 60 nM
- IC50 [7]: 210 nM
- IC50 [8]: 210 nM
- CC50 [9]: 76 nM
- growth inhibition (GI) [10]: Active
- Ratio [11]: 46.5
- IC50 [12]: 210 nM
- growth inhibition (GI) [13]: Active
- Ratio [14]: 189
- IC50 [15]: 300 nM
- Ratio [16]: 335
- IC50 [17]: 200 nM
- Ratio [18]: 51.5
- IC50 [19]: 30 nM
- CC50 [20]: 82 nM
- growth inhibition (GI) [21]: Active
- CC50 [22]: 110 nM
- IC50 [23]: 210 nM
- Ratio [24]: 44.7
- Ratio [25]: 329
- IC50 [26]: 170 nM
- IC50 [27]: 350 nM
- CC50 at 48 h [28]: 8500 nM

Compound: O=C1/C(=C/c2ccccc2)CN(C(=O)CCC(=O)N2C/C(=C\c3ccccc3)C(=O)/C(=C/c3ccccc3)C2)C/C1=C\c1ccccc1
- Ratio [1]: 39.9
- Ratio [2]: 38.2
- CC50 [3]: 99 nM
- CC50 at 48 h [5]: 10000 nM
- IC50 [6]: 60 nM
- IC50 [7]: 270 nM
- IC50 [8]: 390 nM
- CC50 [9]: 230 nM
- growth inhibition (GI) [10]: Active
- Ratio [11]: 35
- IC50 [12]: 300 nM
- growth inhibition (GI) [13]: Active
- Ratio [14]: 92.6
- IC50 [15]: 260 nM
- IC50 [17]: 230 nM
- Ratio [18]: 60
- IC50 [19]: 140 nM
- CC50 [20]: 240 nM
- growth inhibition (GI) [21]: Active
- CC50 [22]: 410 nM
- IC50 [23]: 220 nM
- Ratio [24]: 22.4
- IC50 [26]: 240 nM
- IC50 [27]: 380 nM
- CC50 at 48 h [28]: 16000 nM

Compound: O=C1/C(=C/c2ccccc2)CN(C(=O)CC(=O)N2C/C(=C\c3ccccc3)C(=O)/C(=C/c3ccccc3)C2)C/C1=C\c1ccccc1
- Ratio [1]: 20
- Ratio [2]: 11
- Activity [29]: 43.46%
- Activity [30]: Active
- CC50 [3]: 50 nM
- Activity [31]: Active
- CC50 at 48 h [5]: 1100 nM
- Activity [32]: 25.01%
- IC50 [6]: 130 nM
- Activity [33]: Active
- IC50 [7]: 290 nM
- Activity [34]: 31.54%
- Activity [35]: inactive
- IC50 [8]: 160 nM
- CC50 [9]: 46 nM
- growth inhibition (GI) [10]: Active
- Ratio [11]: 35.3
- IC50 [12]: 130 nM
- growth inhibition (GI) [13]: Active
- Ratio [14]: 18.4
- IC50 [15]: 50 nM
- IC50 [17]: 170 nM
- Activity [36]: Active
- Ratio [18]: 53.3
- Activity [37]: Active
- IC50 [19]: 30 nM
- CC50 [20]: 84 nM
- growth inhibition (GI) [21]: Active
- CC50 [22]: 46 nM
- IC50 [23]: 50 nM
- Activity [38]: Active
- Ratio [24]: 20
- IC50 [26]: 50 nM
- IC50 [27]: 170 nM
- Activity [39]: Active
- CC50 at 48 h [28]: 1300 nM

Compound: COc1cc(/C=C/C(=O)CC(=O)/C=C/c2ccc(O)c(OC)c2)ccc1O [CURCUMIN]
- Activity [40]: 45.42%
- Activity [41]: 48.97%
- Activity [42]: 5.62%

Reference: ChEMBL document CHEMBL2010770, “Dimeric 3,5-bis(benzylidene)-4-piperidones: a novel cluster of tumour-selective cytotoxins possessing multidrug-resistant properties” (Eur J Med Chem, 2012)
